pIC50: −log10 of the molar value. Activity calls are given as the source filed them. The calls are words filed in the database; no cut-off is given here.
Experiments:
Mus musculus = experiment: In vivo inhibition of PI3Kalpha in BALB/cA nude mouse xenografted with human SK-OV-3 cells assessed as reduction in AKT phosphorylation at Ser473 residue in tumor at 5 mg/kg, po measured after 4 to 8 hrs by Western blot analysis; assay type: functional, organism-based; details: time 4-8 hrs
Outline: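 Nude mice carrying SKOV-3 xenografts of 200 mm³ got a single oral 5 mg/kg dose. Tumors were collected at 0, 2, 4 or 8 h, homogenized, and pAkt S473 probed by Western blot.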

PC-3 = experiment: Antiproliferative activity against human PC-3 cells assessed as reduction in cell viability after 72 hrs by sulforhodamine B assay; assay type: functional, cell-based; details: PC-3, 72 h
Outline: (§1)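 SRB assay. Exponentially growing cells seeded at 3000–5000/well, compounds added serially diluted after 24 h, cultured 72 h. Cells fixed with 10% TCA, stained with SRB, dye dissolved in 10 mM Tris-HCl, absorbance read at 560 nm. Inhibition = (ODcontrol − ODtreated)/ODcontrol × 100%. IC50 is the mean of at least three independent tests.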

[1] = biological target: Phosphatidylinositol 4,5-bisphosphate 3-kinase catalytic subunit alpha isoform (Homo sapiens, UniProt P42336); experiment: Inhibition of PI3Kalpha in human Rh30 cells assessed as reduction in rhIGF1-stimulated AKT phosphorylation at Ser473 treated for 1 hr followed by incubation with IGF1 for 10 mins by western blot analysis; assay type: cell-based; details: dose 0.01-1 µM, time 70.0 min
Chain of Phosphatidylinositol 4,5-bisphosphate 3-kinase catalytic subunit alpha isoform (P42336 whole entry, canonical isoform): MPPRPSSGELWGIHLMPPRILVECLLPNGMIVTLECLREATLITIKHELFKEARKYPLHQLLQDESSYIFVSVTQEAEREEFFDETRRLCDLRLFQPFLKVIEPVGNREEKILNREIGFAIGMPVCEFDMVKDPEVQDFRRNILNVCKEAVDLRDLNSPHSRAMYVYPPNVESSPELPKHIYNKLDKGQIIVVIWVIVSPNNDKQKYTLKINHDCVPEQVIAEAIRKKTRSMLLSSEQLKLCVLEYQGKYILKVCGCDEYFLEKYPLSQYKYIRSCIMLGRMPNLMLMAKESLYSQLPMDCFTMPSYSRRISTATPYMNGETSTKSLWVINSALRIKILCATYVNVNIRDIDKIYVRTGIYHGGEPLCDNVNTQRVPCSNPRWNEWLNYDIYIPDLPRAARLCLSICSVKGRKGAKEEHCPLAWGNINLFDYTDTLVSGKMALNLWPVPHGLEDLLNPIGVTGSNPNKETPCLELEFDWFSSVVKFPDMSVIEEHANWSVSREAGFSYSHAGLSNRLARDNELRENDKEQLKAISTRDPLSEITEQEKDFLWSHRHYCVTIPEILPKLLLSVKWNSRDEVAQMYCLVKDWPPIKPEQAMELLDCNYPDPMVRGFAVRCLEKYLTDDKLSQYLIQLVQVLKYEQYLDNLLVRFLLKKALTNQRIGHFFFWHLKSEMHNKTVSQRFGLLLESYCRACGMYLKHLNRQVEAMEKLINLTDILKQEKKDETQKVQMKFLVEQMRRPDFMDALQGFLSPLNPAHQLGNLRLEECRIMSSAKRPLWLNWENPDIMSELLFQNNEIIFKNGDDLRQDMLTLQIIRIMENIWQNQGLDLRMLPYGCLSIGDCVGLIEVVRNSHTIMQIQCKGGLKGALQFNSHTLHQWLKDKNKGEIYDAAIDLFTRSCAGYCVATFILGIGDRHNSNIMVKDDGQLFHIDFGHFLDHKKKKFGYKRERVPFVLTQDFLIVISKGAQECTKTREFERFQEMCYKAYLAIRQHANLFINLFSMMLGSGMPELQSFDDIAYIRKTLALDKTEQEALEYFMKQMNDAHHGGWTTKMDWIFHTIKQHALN
Outline: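 U87MG or Rh30 cells held 24 h in serum-free medium, exposed to compound for 1 h, then stimulated with 50 ng/ml IGF-I for 10 min. Lysates blotted for Akt, pAkt T308 and pAkt S473.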

[2] = Metabolic stability in rat hepatocytes assessed as intrinsic clearance; assay type: ADME, cell-based, Hepatocyte; details: read-out: CLH
[3] = Half life in rat at 10 mg/kg, po; assay type: ADME, organism-based; details: in vivo
Outline: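 Male rats given 10 mg/kg p.o.; Cmax and terminal half-life taken from the plasma concentration–time profile.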

[4] = biological target: Serine/threonine-protein kinase mTOR (Homo sapiens, UniProt P42345); experiment: Inhibition of human full length recombinant mTOR in presence of [gamma33P-ATP] by radiometric scintillation counting analysis
[5] = biological target: Phosphatidylinositol 4,5-bisphosphate 3-kinase catalytic subunit beta isoform (Homo sapiens) (UniProt P42338); experiment: Inhibition of PI3Kbeta (unknown origin) transfected in human Rh30 cells assessed as reduction in AKT phosphorylation at Ser473 residue at 10XIC50 by western blot analysis; assay type: cell-based
Chain of Phosphatidylinositol 4,5-bisphosphate 3-kinase catalytic subunit beta isoform (Homo sapiens) (P42338 whole entry, looked up, canonical isoform): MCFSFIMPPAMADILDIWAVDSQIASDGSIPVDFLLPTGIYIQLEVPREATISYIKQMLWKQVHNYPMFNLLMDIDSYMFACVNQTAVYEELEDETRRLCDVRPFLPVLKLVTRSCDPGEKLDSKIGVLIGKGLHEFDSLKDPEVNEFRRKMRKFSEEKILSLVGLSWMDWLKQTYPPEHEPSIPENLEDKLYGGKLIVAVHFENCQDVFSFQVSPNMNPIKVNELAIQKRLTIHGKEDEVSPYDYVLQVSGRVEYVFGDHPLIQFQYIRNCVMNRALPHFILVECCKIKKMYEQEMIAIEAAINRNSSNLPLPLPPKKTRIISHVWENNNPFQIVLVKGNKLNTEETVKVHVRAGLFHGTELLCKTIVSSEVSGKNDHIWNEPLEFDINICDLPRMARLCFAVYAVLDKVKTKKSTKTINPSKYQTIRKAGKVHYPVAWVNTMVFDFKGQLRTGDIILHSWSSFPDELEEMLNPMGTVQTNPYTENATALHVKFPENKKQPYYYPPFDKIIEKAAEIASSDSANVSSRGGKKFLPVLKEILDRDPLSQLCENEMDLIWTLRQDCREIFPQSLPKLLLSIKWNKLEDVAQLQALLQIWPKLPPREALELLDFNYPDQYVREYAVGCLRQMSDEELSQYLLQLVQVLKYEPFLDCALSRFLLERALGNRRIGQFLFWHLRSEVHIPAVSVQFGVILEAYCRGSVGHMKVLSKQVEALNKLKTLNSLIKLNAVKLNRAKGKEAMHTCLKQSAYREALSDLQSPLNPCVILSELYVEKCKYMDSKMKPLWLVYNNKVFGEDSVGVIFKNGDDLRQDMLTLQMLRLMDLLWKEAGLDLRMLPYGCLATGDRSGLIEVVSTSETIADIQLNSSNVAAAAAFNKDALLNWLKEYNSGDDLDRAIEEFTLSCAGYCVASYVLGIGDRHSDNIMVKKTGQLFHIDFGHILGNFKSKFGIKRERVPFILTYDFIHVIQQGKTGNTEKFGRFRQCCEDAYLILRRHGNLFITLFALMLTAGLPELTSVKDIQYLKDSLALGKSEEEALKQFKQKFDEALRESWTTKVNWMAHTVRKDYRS
Outline: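 Rh30 cells ectopically expressing membrane-anchored, N-terminally myristoylated, constitutively active p110α, β, γ or δ. Akt phosphorylation assessed by Western blot; lysates made in RIPA buffer, equal protein heated at 95 °C for 10 min in SDS loading buffer.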

[6] = Toxicity in BALB/cA nude mouse xenografted with human SK-OV-3 cells assessed as changes in body weight at 5 to 20 mg/kg, po administered once a day for 21 days and measured twice per week; assay type: organism-based; details: in vivo, 504 h, dose 5-20 mg/kg/day, time 21 day
Outline: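 Female BALB/cA nude mice, 4–5 weeks old, received s.c. passaged SKOV-3 tumor fragments (1.5 mm³) in the right flank. At about 100 mm³ they were randomized to oral vehicle or compound once daily for 21 days. Body weight was measured individually twice per week.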

ZR-75-1 = experiment: Antiproliferative activity against human ZR-75-1 cells assessed as reduction in cell viability after 72 hrs by sulforhodamine B assay; assay type: functional, cell-based; details: ZR-75-1, 72 h; outline: as §1
MCF7 = experiment: Antiproliferative activity against human MCF7 cells assessed as reduction in cell viability after 72 hrs by sulforhodamine B assay; assay type: functional, cell-based; details: MCF7, 72 h; outline: as §1
SK-OV-3 = experiment: Antiproliferative activity against human SK-OV-3 cells assessed as reduction in cell viability after 72 hrs by sulforhodamine B assay; assay type: functional, cell-based; details: SK-OV-3, 72 h; outline: as §1
[7] = Metabolic stability in cynomolgus monkey hepatocytes assessed as intrinsic clearance; assay type: ADME, cell-based, Macaca fascicularis, Hepatocyte; details: read-out: CLH
[8] = Metabolic stability in Beagle dog hepatocytes assessed as half life; assay type: ADME, cell-based, Canis lupus familiaris, Hepatocyte

pIC50 (PC-3): > 6.00 | inhibition [1]: Dose-dependent effect | CLint scaled [2]: 16.9 mL/min/kg | half-life [3]: 1.49 h | pIC50 [4]: < 5.00 | inhibition [5]: Active | pIC50 (MCF7): > 6.00 | pIC50 (SK-OV-3): > 6.00 | CLint scaled [7]: 29 mL/min/kg | half-life [8]: 1.46 h
SMILES: COC(=O)Nc1cc(C(F)(F)F)c(-c2nc(N3CCOCC3)c3cc(CN4CCN(S(C)(=O)=O)CC4)cn3n2)cn1 [RISOVALISIB]
inhibition (Mus musculus): inactive | Activity [6]: Non-Toxic | pIC50 (ZR-75-1): > 6.00

From ChEMBL document CHEMBL4732078 (Eur J Med Chem, 2021)
